Measured values from ChEMBL document CHEMBL1795285, “Facile fabrication of promising protein tyrosine phosphatase (PTP) inhibitor entities based on 'clicked' serine/threonine-monosaccharide hybrids” (Bioorg Med Chem, 2011).
The source made the active and inactive calls. The calls are words filed in the database; no cut-off is given here.

Experiments:
[1] = molecular target: T1, Tyrosine-protein phosphatase non-receptor type 1 (Homo sapiens, UniProt P18031); experiment: Inhibition of human recombinant […] catalytic domain using pNPP substrate
T1 sequence (P18031 whole entry): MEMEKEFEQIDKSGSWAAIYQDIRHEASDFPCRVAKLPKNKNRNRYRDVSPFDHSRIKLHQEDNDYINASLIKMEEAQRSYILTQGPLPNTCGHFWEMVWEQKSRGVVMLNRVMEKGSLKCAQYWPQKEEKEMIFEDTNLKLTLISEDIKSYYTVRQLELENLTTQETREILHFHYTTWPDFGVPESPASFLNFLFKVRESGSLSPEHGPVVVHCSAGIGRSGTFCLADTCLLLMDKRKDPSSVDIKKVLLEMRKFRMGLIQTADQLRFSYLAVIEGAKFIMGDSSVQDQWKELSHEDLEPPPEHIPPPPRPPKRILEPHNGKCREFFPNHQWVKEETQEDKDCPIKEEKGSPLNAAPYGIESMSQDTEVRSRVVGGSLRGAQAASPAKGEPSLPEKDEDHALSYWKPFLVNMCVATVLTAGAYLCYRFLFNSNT
In short: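 Recombinant human PTP1B catalytic domain (30 nM) with 2 mM pNPP in 50 mM MOPS, pH 6.5, at 30 °C. Inhibitor diluted around the estimated IC50. Initial rate taken from the early linear part of the 405 nm trace over 2 min. IC50 from nonlinear fit of % inhibition vs [I] with a Hill-coefficient equation. Means of three experiments.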

[2] = molecular target: T2, Tyrosine-protein phosphatase non-receptor type 2 (Homo sapiens, UniProt P17706); experiment: Inhibition of TCPTP
T2 sequence (P17706 whole entry): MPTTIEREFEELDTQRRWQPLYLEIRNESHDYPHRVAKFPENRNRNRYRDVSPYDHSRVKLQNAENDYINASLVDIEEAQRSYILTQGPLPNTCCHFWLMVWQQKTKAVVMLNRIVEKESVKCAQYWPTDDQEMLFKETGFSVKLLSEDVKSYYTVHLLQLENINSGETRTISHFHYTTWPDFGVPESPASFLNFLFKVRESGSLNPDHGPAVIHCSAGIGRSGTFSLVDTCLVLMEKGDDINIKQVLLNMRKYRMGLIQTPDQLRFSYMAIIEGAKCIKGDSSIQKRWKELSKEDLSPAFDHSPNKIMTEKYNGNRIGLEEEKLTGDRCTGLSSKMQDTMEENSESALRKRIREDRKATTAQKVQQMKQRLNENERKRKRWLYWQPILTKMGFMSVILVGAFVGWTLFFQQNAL

[3] = molecular target: Receptor-type tyrosine-protein phosphatase F (Homo sapiens, UniProt P10586); experiment: Inhibition of human LAR
[4] = molecular target: T3, M-phase inducer phosphatase 2 (Homo sapiens, UniProt P30305); experiment: Inhibition of human Cdc25B
T3 sequence (P30305 whole entry): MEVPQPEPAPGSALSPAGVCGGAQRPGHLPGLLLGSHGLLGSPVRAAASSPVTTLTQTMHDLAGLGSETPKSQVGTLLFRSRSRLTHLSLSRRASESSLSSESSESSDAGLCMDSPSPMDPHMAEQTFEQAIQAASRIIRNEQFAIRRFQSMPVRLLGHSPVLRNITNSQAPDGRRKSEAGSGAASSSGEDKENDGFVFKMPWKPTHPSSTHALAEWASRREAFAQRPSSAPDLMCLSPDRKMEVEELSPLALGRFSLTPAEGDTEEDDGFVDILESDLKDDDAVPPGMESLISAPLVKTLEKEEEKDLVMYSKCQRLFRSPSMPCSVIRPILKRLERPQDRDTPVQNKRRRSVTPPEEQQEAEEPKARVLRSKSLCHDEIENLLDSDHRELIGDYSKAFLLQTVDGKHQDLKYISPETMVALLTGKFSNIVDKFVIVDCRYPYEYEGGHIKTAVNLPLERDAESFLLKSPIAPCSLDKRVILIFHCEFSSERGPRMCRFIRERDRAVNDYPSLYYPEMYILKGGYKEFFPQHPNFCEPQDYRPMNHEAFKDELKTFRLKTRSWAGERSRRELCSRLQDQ

[5] = molecular target: T4, Tyrosine-protein phosphatase non-receptor type 11 (Homo sapiens, UniProt Q06124); experiment: Inhibition of SHP2
T4 sequence (Q06124 whole entry): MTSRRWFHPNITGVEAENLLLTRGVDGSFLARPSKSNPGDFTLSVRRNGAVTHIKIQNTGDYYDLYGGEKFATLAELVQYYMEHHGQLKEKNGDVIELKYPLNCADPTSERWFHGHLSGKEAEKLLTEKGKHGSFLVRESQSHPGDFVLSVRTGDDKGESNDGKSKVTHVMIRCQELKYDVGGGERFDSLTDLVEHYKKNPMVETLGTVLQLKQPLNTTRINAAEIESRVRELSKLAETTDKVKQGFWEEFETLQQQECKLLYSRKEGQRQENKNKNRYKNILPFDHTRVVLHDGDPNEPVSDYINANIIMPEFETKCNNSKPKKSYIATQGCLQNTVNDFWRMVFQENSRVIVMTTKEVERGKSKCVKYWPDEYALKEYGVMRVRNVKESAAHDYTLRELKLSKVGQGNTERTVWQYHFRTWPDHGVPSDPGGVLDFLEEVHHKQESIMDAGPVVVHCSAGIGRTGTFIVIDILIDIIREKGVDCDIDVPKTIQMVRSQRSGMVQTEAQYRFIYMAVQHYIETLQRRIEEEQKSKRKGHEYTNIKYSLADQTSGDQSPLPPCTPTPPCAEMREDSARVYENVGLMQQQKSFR

[6] = test system: HeLa; experiment: Cytotoxicity against human HeLa cells after 72 hrs by MTT assay; assay type: functional, cell-based
In short: (§1)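 Cells seeded at 2000/well and held 24 h at 37 °C, 5% CO2 before treatment. After a 3 h MTT incubation, medium was replaced by DMSO. Absorbance read at 550 nm against a 690 nm reference, with OD taken as proportional to viable cell number.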

[7] = molecular target: T5, M-phase inducer phosphatase 1 (Homo sapiens, UniProt P30304); experiment: Inhibition of human CDC25A
T5 sequence (P30304 whole entry): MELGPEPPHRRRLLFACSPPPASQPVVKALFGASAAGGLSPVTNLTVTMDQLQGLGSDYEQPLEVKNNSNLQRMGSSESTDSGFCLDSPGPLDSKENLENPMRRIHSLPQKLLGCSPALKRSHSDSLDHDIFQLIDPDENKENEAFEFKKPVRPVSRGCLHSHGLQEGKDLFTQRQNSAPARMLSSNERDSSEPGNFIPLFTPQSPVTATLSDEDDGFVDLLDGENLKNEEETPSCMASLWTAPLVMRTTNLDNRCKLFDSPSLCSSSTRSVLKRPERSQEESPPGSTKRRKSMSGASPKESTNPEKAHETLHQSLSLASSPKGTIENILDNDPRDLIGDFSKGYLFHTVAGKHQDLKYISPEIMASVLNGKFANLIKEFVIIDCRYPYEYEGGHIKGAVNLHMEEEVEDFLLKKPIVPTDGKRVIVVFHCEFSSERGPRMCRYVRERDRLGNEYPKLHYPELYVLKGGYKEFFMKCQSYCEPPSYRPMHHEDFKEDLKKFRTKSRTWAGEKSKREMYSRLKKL

[8] = test system: A549; experiment: Cytotoxicity against human A549 cells after 72 hrs by MTT assay; assay type: functional, cell-based; conditions: A549, 72 h; in short: as §1
[9] = test system: HCT-116; experiment: Cytotoxicity against human HCT116 cells after 72 hrs by MTT assay; assay type: functional, cell-based; conditions: HCT-116, 72 h; in short: as §1
[10] = molecular target: Tyrosine-protein phosphatase non-receptor type 6 (Homo sapiens, UniProt P29350); experiment: Inhibition of SHP1
[11] = molecular target: T6, M-phase inducer phosphatase 2 (Homo sapiens) (UniProt P30305); experiment: Mixed type inhibition of human Cdc25B using pNPP substrate at 30 degC and pH 6.5 by Eadie-Hofstee plot
T6 sequence (whole entry): T3 sequence (P30305 whole entry)

[12] = molecular target: T1, Tyrosine-protein phosphatase non-receptor type 1; experiment: Competitive inhibition of human recombinant […] catalytic domain using pNPP substrate at 30 degC and pH 6.5 by Eadie-Hofstee plot
In short: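 For the inhibition-mode study, 30 nM PTP1B was run in 50 mM MOPS, pH 6.5, at 30 °C. pNPP was varied in twofold dilutions up to 80 mM, at several inhibitor concentrations. pNP release was read at 405 nm.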

Sequence of Tyrosine-protein phosphatase non-receptor type 6 (P29350 whole entry): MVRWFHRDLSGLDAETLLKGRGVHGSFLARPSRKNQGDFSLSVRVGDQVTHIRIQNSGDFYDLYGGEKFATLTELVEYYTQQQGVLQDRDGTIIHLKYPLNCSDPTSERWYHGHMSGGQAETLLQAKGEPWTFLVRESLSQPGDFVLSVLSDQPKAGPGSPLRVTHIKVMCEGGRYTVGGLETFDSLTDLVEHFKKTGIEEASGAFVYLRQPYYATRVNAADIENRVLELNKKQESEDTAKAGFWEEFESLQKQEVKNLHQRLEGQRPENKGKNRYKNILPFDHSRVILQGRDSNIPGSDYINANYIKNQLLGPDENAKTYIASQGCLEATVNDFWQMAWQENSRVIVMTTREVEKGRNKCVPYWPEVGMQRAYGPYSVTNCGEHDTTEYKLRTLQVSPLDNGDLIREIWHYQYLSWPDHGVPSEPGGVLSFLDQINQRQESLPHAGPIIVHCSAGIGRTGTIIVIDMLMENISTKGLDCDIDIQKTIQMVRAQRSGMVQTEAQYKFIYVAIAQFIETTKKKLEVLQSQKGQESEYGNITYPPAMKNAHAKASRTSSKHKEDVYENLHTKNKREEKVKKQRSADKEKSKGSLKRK
Sequence of Receptor-type tyrosine-protein phosphatase F (P10586 whole entry): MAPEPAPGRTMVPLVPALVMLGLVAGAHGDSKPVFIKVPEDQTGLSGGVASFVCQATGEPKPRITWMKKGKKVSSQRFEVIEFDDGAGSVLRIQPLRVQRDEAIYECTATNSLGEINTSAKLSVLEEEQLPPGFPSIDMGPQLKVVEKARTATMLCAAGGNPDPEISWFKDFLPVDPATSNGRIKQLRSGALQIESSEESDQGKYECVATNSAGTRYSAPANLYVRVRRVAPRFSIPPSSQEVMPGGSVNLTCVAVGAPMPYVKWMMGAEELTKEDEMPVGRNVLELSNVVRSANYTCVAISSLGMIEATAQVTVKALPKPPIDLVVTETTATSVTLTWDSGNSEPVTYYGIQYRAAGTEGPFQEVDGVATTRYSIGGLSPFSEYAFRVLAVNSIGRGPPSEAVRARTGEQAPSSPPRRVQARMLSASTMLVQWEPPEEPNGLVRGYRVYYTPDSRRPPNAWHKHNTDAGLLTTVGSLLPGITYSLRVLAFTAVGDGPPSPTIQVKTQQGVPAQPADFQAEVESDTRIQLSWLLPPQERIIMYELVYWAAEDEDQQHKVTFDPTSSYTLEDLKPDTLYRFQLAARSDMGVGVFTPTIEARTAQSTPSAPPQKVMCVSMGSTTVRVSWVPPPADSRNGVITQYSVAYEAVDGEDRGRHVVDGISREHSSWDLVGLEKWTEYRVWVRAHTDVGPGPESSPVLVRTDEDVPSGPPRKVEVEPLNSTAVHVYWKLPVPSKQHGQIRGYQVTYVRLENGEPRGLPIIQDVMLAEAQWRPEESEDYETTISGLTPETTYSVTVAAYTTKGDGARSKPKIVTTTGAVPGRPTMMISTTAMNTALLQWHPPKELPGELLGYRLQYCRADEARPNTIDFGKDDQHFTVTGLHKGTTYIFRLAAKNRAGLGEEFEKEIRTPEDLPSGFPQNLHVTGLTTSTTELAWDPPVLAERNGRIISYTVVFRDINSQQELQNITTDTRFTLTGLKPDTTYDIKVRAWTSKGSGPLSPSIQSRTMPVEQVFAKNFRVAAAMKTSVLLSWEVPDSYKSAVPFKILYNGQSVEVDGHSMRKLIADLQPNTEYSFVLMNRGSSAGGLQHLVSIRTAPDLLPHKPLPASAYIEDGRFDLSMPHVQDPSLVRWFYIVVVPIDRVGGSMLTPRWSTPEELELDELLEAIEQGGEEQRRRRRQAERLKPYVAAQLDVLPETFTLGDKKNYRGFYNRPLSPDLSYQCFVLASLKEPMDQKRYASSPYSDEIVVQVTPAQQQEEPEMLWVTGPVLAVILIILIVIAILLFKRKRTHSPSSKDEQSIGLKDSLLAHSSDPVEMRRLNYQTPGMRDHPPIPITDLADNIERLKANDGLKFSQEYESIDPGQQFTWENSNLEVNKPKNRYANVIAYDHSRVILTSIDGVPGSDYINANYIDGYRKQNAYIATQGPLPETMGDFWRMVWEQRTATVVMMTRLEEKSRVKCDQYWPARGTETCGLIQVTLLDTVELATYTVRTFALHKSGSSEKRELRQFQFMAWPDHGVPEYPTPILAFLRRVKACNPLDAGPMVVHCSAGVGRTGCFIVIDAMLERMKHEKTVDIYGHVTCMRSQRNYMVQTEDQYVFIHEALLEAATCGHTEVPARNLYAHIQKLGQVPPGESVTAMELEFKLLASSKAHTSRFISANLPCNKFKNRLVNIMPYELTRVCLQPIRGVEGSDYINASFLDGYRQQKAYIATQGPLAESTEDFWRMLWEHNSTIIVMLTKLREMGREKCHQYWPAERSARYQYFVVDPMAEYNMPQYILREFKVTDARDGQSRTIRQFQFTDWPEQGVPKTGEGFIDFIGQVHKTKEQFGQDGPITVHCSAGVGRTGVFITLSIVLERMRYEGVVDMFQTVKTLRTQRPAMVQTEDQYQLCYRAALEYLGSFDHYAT

Compound | IC50 [1] [µM] | IC50 [2] [µM] | IC50 [3] [µM] | IC50 [4] [µM] | IC50 [5] [µM] | IC50 [7] [µM] | IC50 [10] [µM] | inhibition [11] | Ki [12] [µM] | IC50 [6] [µM] | IC50 [8] [µM] | IC50 [9] [µM]
C[C@H](OCc1cn([C@@H]2O[C@H](COCc3ccccc3)[C@@H](OCc3ccccc3)[C@H](OCc3ccccc3)[C@H]2OCc2ccccc2)nn1)[C@H](NC(=O)OC(C)(C)C)C(=O)O | 7.1 | 38.6 | > 120 | 11.6 | > 120 | 53 | > 120 | – | – | 31.5 | 25.3 | 12
CO[C@H]1O[C@H](Cn2cc(COC[C@H](NC(=O)OC(C)(C)C)C(=O)O)nn2)[C@H](OCc2ccccc2)[C@H](OCc2ccccc2)[C@H]1OCc1ccccc1 | 20.9 | 54.9 | > 120 | 20.6 | > 120 | > 120 | > 120 | – | – | > 120 | > 120 | > 120
CO[C@H]1O[C@H](Cn2cc(CO[C@@H](C)[C@H](NC(=O)OC(C)(C)C)C(=O)O)nn2)[C@@H](OCc2ccccc2)[C@H](OCc2ccccc2)[C@H]1OCc1ccccc1 | 22.3 | 80.7 | > 120 | 27.1 | > 120 | 119 | > 120 | – | – | 69.5 | 62.8 | 33.5
CO[C@H]1O[C@H](Cn2cc(CO[C@@H](C)[C@H](NC(=O)OC(C)(C)C)C(=O)O)nn2)[C@@H](OCc2ccccc2)[C@H](OCc2ccccc2)[C@@H]1OCc1ccccc1 | 26 | 105 | > 120 | 12.2 | > 120 | 51.6 | > 120 | – | – | 53.7 | 57.2 | 32.2
CO[C@H]1O[C@H](Cn2cc(CO[C@@H](C)[C@H](NC(=O)OC(C)(C)C)C(=O)O)nn2)[C@H](OCc2ccccc2)[C@H](OCc2ccccc2)[C@H]1OCc1ccccc1 | 15.3 | > 120 | > 120 | 31.1 | > 120 | > 120 | > 120 | – | – | 56.4 | 108 | 36.6

The next lines start with results.

IC50 [1] [µM] | IC50 [2] [µM] | IC50 [3] [µM] | IC50 [4] [µM] | IC50 [5] [µM] | IC50 [7] [µM] | IC50 [10] [µM] | inhibition [11] | Ki [12] [µM] | Compound | IC50 [6] [µM] | IC50 [8] [µM] | IC50 [9] [µM]
67.8 | > 120 | > 120 | 67.5 | > 120 | > 120 | > 120 | – | – | CO[C@H]1O[C@H](Cn2cc(COC[C@H](NC(=O)OC(C)(C)C)C(=O)O)nn2)[C@@H](OCc2ccccc2)[C@H](OCc2ccccc2)[C@H]1OCc1ccccc1 | 75.4 | 120 | 46.3
18.5 | 89.2 | > 120 | 8.2 | > 120 | 26.8 | > 120 | – | – | CO[C@H]1O[C@H](Cn2cc(COC[C@H](NC(=O)OC(C)(C)C)C(=O)O)nn2)[C@@H](OCc2ccccc2)[C@H](OCc2ccccc2)[C@@H]1OCc1ccccc1 | 54.2 | 97.3 | 32.3
> 120 | – | > 120 | > 120 | > 120 | – | > 120 | – | – | CC(C)(C)OC(=O)N[C@@H](COCc1cn([C@@H]2O[C@H](CO)[C@@H](O)[C@H](O)[C@H]2O)nn1)C(=O)O | – | – | –
5.9 | 12.5 | > 120 | 6.2 | 47.6 | 24.3 | 40.4 | Active | 3.9 | CC(C)(C)OC(=O)N[C@@H](COCc1cn([C@@H]2O[C@H](COCc3ccccc3)[C@@H](OCc3ccccc3)[C@H](OCc3ccccc3)[C@H]2OCc2ccccc2)nn1)C(=O)O | 25.3 | 35.2 | 12.8
